Here are results for 2 compounds from article PMC10351452 (Autophagy, 2023).

Experiment [1] has as its system BCL2L1(BCL-XL)-BAX interaction. Description: PCA lysate mixing protocol BCL2L1-L1 + BAX-L2. It is filed as biochemical. Conditions: 1 µM ABT-737 incubated with BCL2L1-L1 lysate 1 h prior to BAX-L2 lysate.
For a further experiment, the system named is PANC1 cells. Description: Cell viability. It is filed as cell-based, human. Particulars: CQ 10 µM, day 4; stated as similar to compound 189.
Experiment [2] relates to autophagosomes and autolysosomes in RFP-GFP-LC3B PANC1 cells. Nature of the experiment: Autophagy flux assay in RFP-GFP-LC3B PANC1 stable cells. It is filed as cell-based, human. Particulars: RFP-GFP-LC3B PANC1, CQ 10 µM, 24 h. A digest of the protocol:
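PANC1 cells transfected with an RFP-GFP-LC3B vector and kept two weeks under puromycin to give a stable polyclonal line. Plated on coverslips at 3X105 cells/well and treated next day, with CQ 10 µM as a comparator. After 24 h: DAPI stain, 4% paraformaldehyde fixation, confocal imaging. Autophagosomes RFP+GFP+; autolysosomes counted as red minus green dots per cell. Normalised to DMSO, mean ± SD, n = 3 biological repeats, two-way ANOVA/Sidak.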

The next experiment concerns NCI-H1299 cells. Nature of the experiment: Cell viability. It is filed as cell-based, human. Conditions: CQ, 4 days. A digest of the protocol: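 HEC-1A (DMEM/F12) and NCI-H1299 (RPMI) cells, media with 10% FBS, plated at 2000 cells/well and treated next day with test compound 10 µM. CQ 10 µM was used in HEC-1 cells. CellTiter-Glo luminescence read after 4 days and expressed as growth relative to DMSO. Mean ± SD; n = 11 for HEC-1A, n = 6 for NCI-H1299. One-way ANOVA with Tukey.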

For experiment [3], the system named is NCI-H460 human lung cancer cells. Nature of the experiment: Cell viability. It is filed as cell-based. Conditions: CQ 10 µM, 4 days.

For the compound `CN(C)CC[C@H](CSc1ccccc1)Nc1ccc(S(=O)(=O)NC(=O)c2ccc(N3CCN(Cc4ccccc4-c4ccc(Cl)cc4)CC3)cc2)cc1[N+](=O)[O-]` [ABT-737], the “luminescence in BCL2L1-L1/BAX-L2 PCA” value in experiment [1] is “significant decrease in luminescence”.

`CCN(CC)CCCC(C)Nc1ccnc2cc(Cl)ccc12` (centres unmarked) [CQ, chloroquine]: the “reduction of growth of PANC1 cells” value in the experiment with PANC1 cells is recorded as more than 50%. Further, the “number of autophagosomes and autolysosomes per cell” value in experiment [2] is reported as “shift toward increased number of autophagosomes at the expense of autolysosomes”. Also, in the experiment on NCI-H1299 cells, the “response of NCI-H1299 cells (viability)” value was “did not respond”. For the same compound, the “effect on growth of NCI-H460 cells” value in experiment [3] is recorded as “no effect”.
